Consider 18 compounds from ChEMBL document CHEMBL1144602, “Synthesis and in vitro binding studies of substituted piperidine naphthamides. Part I: Influence of the substitution on the basic nitrogen and the position of the amide on the affinity for D2L, D4.2, and 5-HT2A receptors” (Bioorg Med Chem Lett, 2007).

Experiment [1] deals with T1, D(4) dopamine receptor (Homo sapiens, UniProt P21917).
T1 sequence (P21917 whole entry): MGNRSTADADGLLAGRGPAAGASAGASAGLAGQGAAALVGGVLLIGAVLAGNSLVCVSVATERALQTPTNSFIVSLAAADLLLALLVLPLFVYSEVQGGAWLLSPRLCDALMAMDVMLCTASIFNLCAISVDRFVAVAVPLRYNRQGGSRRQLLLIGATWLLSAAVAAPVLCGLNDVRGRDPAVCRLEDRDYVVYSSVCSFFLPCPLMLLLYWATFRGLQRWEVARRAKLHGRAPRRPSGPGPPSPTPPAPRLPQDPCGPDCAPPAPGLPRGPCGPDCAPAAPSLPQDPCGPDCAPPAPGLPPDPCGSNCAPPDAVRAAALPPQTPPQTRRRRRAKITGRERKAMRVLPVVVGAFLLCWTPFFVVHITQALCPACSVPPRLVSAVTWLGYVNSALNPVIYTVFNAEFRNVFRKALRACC
Kind of experiment: Displacement of [3H]nemonapride from human cloned dopamine D4.2 receptor. The method, boiled down:
(§1)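 Radioligands were [3H]ketanserin for native rat 5-HT2A, [3H]nemonapride for cloned human D4.2 and [3H]spiperone for cloned human D2L. Ki was determined only for compounds giving >50% inhibition in a 1 µM screen. Values are mean ± SD, n ≥ 2 unless noted.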

Experiment [2] deals with T2, D(2) dopamine receptor (Homo sapiens, UniProt P14416). The experiment in a line: Displacement of [3H]spiperone from human cloned dopamine D2L receptor at 1 uM. The method, boiled down:
(§2)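 Single-point screen at 1 µM, reported as percent inhibition of radioligand binding: [3H]ketanserin at native rat 5-HT2A, [3H]nemonapride at human D4.2, [3H]spiperone at human D2L.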
In general terms: In a radioligand displacement assay an active substance lowers the binding of a labelled ligand.

Experiment [3] concerns the target 5-hydroxytryptamine receptor 2A (Rattus norvegicus) (UniProt P14842). The experiment in a line: Displacement of [3H]ketanserin from rat cloned 5HT2A receptor at 1 uM.
The target of experiment [4] is T3, D(4) dopamine receptor (Homo sapiens) (UniProt P21917).
T3 sequence (whole entry): T1 sequence (P21917 whole entry)
The experiment in a line: Displacement of [3H]nemonapride from human cloned dopamine D4.2 receptor at 1 uM. The method, boiled down: as §2

Experiment [5] deals with T2, D(2) dopamine receptor. The experiment in a line: Displacement of [3H]spiperone from human cloned dopamine D2L receptor. In short, it runs like this: as §1

T2 sequence (P14416 whole entry): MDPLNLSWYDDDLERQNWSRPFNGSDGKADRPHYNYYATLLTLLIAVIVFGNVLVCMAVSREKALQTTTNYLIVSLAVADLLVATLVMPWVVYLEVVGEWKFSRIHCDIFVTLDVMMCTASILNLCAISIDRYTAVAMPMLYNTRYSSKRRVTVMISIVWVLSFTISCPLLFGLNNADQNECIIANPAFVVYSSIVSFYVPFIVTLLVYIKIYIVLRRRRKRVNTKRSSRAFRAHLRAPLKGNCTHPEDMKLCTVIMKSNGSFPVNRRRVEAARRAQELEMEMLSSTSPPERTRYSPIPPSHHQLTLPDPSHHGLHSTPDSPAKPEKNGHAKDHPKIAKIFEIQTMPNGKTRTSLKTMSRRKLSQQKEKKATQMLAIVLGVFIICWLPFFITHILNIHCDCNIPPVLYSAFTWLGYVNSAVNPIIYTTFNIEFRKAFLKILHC
Chain of 5-hydroxytryptamine receptor 2A (Rattus norvegicus) (P14842 whole entry): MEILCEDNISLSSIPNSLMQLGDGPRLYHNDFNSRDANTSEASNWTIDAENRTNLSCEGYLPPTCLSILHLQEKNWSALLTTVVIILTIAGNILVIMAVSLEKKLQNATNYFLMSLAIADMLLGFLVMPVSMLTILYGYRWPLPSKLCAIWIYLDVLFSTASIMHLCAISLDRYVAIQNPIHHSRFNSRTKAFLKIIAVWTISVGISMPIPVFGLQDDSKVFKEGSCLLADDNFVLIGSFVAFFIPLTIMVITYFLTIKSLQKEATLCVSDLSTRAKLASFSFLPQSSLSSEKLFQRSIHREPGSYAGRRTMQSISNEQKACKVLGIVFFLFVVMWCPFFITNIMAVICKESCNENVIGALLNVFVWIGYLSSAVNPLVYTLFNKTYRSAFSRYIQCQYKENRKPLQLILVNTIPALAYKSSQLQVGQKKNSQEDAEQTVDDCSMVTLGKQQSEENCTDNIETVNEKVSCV

For orientation: Ki means a dissociation constant, usually derived from enzyme kinetics or from competition with a known ligand. For `O=C(NC1CCN(CCCCc2ccccc2)CC1)c1cccc2ccccc12`, in experiment [1], the Ki amounted to 362 nM. Further, in experiment [2], the Activity amounted to 18%.
For `O=C(c1cccc2ccccc12)N1CCC(NCc2ccccc2)CC1`, the values for the Activity in experiment [3], in experiment [4] and in experiment [2] were 10%, 1% and 0%, respectively.
Regarding `O=C(NC1CCN(Cc2ccccc2)CC1)c1cccc2ccccc12`, the Ki is 162 nM in experiment [1] and over 1000 nM in experiment [5].
`O=C(NC1CCN(CCCCc2ccccc2)CC1)c1ccc2ccccc2c1` registered a Ki in experiment [1] of 281 nM. Also, in experiment [2], the Activity was 22%.
`CC(c1ccccc1)N1CCC(NC(=O)c2ccc3ccccc3c2)CC1` (centres undefined) registered a Ki in experiment [1] of 29 nM.
As to `O=C(c1ccc2ccccc2c1)N1CCC(NCCc2ccccc2)CC1`, the figures for the Activity in experiment [3] and in experiment [2] were 50% and 0%, respectively. The compound further had a Ki in experiment [1] of 210 nM.
With `O=C(NC1CCN(Cc2ccccc2)CC1)c1ccc2ccccc2c1`, the Ki is 11 nM in experiment [1] and over 1000 nM in experiment [5].
Consider `O=C(c1ccc2ccccc2c1)N1CCC(NCc2ccccc2)CC1`, for which the Activity was determined as 8% in experiment [3] and 0% in experiment [2]. Also, the Ki in experiment [1] was found to be 167 nM.
In turn, `O=C(NC1CCN(CCc2ccccc2)CC1)c1cccc2ccccc12` had a Ki in experiment [1] of 230 nM. Moreover, the Activity in experiment [2] turned out to be 3%.
With `O=C(NC1CCN(CC[C@H](O)c2ccccc2)CC1)c1cccc2ccccc12`, the Activity was 45% in experiment [4] and 0% in experiment [2].
For `O=C(c1ccc2ccccc2c1)N1CCC(NCC[C@H](O)c2ccccc2)CC1`, the Activity in experiment [4] was found to be 49%.
Consider `O=C(c1cccc2ccccc12)N1CCC(NCCCc2ccccc2)CC1`, for which the Activity in experiment [3] came out at 35%; in experiment [4] it was 52%; in experiment [2], 0%.
With `O=C(c1cccc2ccccc12)N1CCC(NCCc2ccccc2)CC1`, the values for the Activity in experiment [4] and in experiment [2] were 16% and 0%, respectively.
On to `O=C(NC1CCN(CCCc2ccccc2)CC1)c1ccc2ccccc2c1`, for which the affinity in experiment [1] corresponds to a Ki of 63 nM. This compound came in with an Activity in experiment [2] of 13%.
With `O=C(NC1CCN(CCc2ccccc2)CC1)c1ccc2ccccc2c1`, the Ki in experiment [1] was determined as 139 nM. In experiment [2], this compound had an Activity of 7%.
In experiment [1], `O=C(NC1CCN(CCCc2ccccc2)CC1)c1cccc2ccccc12` displayed a Ki of 71 nM. The compound also had an Activity in experiment [2] of 9%.
In the case of `O=C(c1ccc2ccccc2c1)N1CCC(NCCCc2ccccc2)CC1`, the results for the Activity in experiment [3] and in experiment [2] were 41% and 0%, respectively. In experiment [1], this compound gave an inhibition constant Ki of 222 nM.
Consider `CC(c1ccccc1)N1CCC(NC(=O)c2cccc3ccccc23)CC1` (centres undefined), for which the Activity in experiment [4] was 21%; in experiment [2], 11%.
